Source: ChEMBL document CHEMBL1152519, “Synthesis, structural activity-relationships, and biological evaluation of novel amide-based allosteric binding site antagonists in NR1A/NR2B N-methyl-D-aspartate receptors” (Bioorg Med Chem, 2009)

Experiments:
[1] = target: Glutamate NMDA receptor; GRIN1/GRIN2B (Homo sapiens, UniProt Q05586+Q13224); assay: Antagonist activity at human recombinant NR1/NR2B receptor expressed in frog oocytes assessed as inhibition of glutamate/glycine-induced current by two electrode voltage clamp method; type: functional, cell-based, Oocyte
How it was run: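 Human NR1/NR2B cRNA injected into Xenopus oocytes. Two-electrode voltage clamp at −40 mV, 23 °C, 2–7 d after injection. Glutamate/glycine (50–100 μM/30 μM) applied, then with 5–8 compound concentrations. Bath contains 10 μM EDTA; leak-corrected.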

[2] = target: Glutamate NMDA receptor; Grin1/Grin2a (Rattus norvegicus) (UniProt P35439+Q00959); assay: Antagonist activity at rat recombinant NR1/NR2A receptor expressed in Xenopus laevis oocytes assessed as inhibition of glutamate/glycine-induced current at 3 uM by two electrode voltage clamp method relative to control; type: functional, cell-based; conditions: Oocyte
How it was run: (§1)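 Xenopus oocytes injected with NR1-1a (3–5 ng) plus NR2A, 2B, 2C or 2D cRNA (7–10 ng), kept at 15 °C. Voltage clamp at −40 mV. Responses to 50 μM glutamate + 30 μM glycine with 3 μM compound, as % of response without compound. NR2A oocytes pre-loaded with 50 μM BAPTA-AM. Mean ± SEM, 4–10 oocytes; paired t-test.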

[3] = target: Glutamate receptor ionotropic, kainate 2 (Rattus norvegicus) (UniProt P42260); assay: Antagonist activity at rat recombinant GluR6 expressed in Xenopus laevis oocytes assessed as inhibition of concanavalin A/glutamate-induced current at 3 uM by two electrode voltage clamp method relative to control; type: functional, cell-based; conditions: Oocyte
How it was run: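 Oocytes expressing homomeric GluR6 (5–10 ng cRNA) pretreated 5 min with 10 μM concanavalin-A. Currents evoked by 100 μM glutamate at −40 mV, with or without 3 μM compound, and given as percent of control. Mean ± SEM of 4–10 oocytes; paired t-test.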

[4] = target: Glutamate NMDA receptor; Grin1/Grin2c (Rattus norvegicus) (UniProt P35439+Q00961); assay: Antagonist activity at rat recombinant NR1/NR2C receptor expressed in Xenopus laevis oocytes assessed as inhibition of glutamate/glycine-induced current at 3 uM by two electrode voltage clamp method relative to control; type: functional, cell-based; conditions: Oocyte; how it was run: as §1
[5] = target: Ionotropic glutamate receptor NMDA 1/2D (Rattus norvegicus) (UniProt P35439+Q62645); assay: Antagonist activity at rat recombinant NR1/NR2D receptor expressed in Xenopus laevis oocytes assessed as inhibition of glutamate/glycine-induced current at 3 uM by two electrode voltage clamp method relative to control; type: functional, cell-based; conditions: Oocyte; how it was run: as §1
[6] = target: Glutamate NMDA receptor; Grin1/Grin2b (Rattus norvegicus) (UniProt P35439+Q00960); assay: Antagonist activity at rat recombinant NR1/NR2B receptor expressed in Xenopus laevis oocytes assessed as inhibition of glutamate/glycine-induced current at 3 uM by two electrode voltage clamp method relative to control; type: functional, cell-based; conditions: Oocyte; how it was run: as §1
[7] = target: Glutamate receptor 1 (Rattus norvegicus) (UniProt P19490); assay: Antagonist activity at rat recombinant GluR1 expressed in Xenopus laevis oocytes assessed as inhibition of glutamate-induced current at 3 uM by two electrode voltage clamp method relative to control; type: functional, cell-based; conditions: Oocyte
How it was run: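 GluR1 homomers expressed from 5–10 ng cRNA in Xenopus oocytes. Clamped at −40 mV. Currents evoked by 100 μM glutamate with 3 μM compound, expressed as % of control without compound. Mean ± SEM, 4–10 oocytes; paired t-test.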

[8] = target: Adrenergic receptor alpha-1 (Rattus norvegicus) (UniProt P15823+P23944+P43140); assay: Displacement of [3H]prazosin from alpha1 adrenergic receptor in Wistar rat brain membrane at 3 uM; type: cell membranes
How it was run: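 Wistar rat brain membranes. Percent displacement of 0.25 nM [3H]prazosin by 3 μM compound, run in duplicate.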

[9] = target: T1, hERG (KCNH2) (Homo sapiens, UniProt Q12809); assay: Displacement of [3H]astemizole from human recombinant ERG expressed in HEK293 cells at 10 uM; type: cell-based; conditions: HEK293 cells expressing human recombinant ERG, probe [3H]astemizole, read-out: Activity
[10] = target: Voltage-gated inwardly rectifying potassium channel KCNH2 (Homo sapiens, UniProt Q12809); assay: Displacement of [3H]astemizole from human recombinant ERG expressed in HEK293 cells; type: cell-based
[11] = test system: MDCK; assay: Efflux ratio of permeability from basolateral to apical over apical to basolateral side in MDR1-expressing MDCK cells at 5 uM after 2 hrs by LC-MS/MS analysis; type: ADME, cell-based, Canis lupus familiaris; conditions: dog
[12] = target: Glutamate receptor ionotropic, NMDA 2B (Rattus norvegicus, UniProt Q00960); assay: Displacement of [3H]ifenprodil form NR2B receptor in Wistar rat cerebral cortex membrane; type: tissue-based
[13] = test system: MDCK; assay: Apparent permeability from apical to basolateral side of MDR1-expressing MDCK cells at 5 uM after 2 hrs by LC-MS/MS analysis; type: ADME, cell-based, Canis lupus familiaris; conditions: dog
How it was run: (§2)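 MDR1-MDCK monolayers grown 7–11 days on Transwells. Compound at 5 μM in HBSS pH 7.4 (final DMSO ≤1%) added apically (A–B) or basally (B–A). Incubated 2 h at 37 °C; both compartments quantified by LC–MS/MS against a >4-point calibration. Papp given in ×10−6 cm/s; efflux ratio = B–A/A–B. Duplicates.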

[14] = test system: MDCK; assay: Apparent permeability from basolateral to apical side of MDR1-expressing MDCK cells at 5 uM after 2 hrs by LC-MS/MS analysis; type: ADME, cell-based, Canis lupus familiaris; conditions: dog; how it was run: as §2
[15] = target: T1, hERG (KCNH2); assay: Displacement of [3H]astemizole from human recombinant ERG expressed in HEK293 cells at 3 uM; type: cell-based; conditions: HEK293 cells expressing human recombinant ERG, probe [3H]astemizole, read-out: Activity
How it was run: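 Membranes from HEK293 cells expressing human hERG. Ligand 1.5 nM [3H]-astemizole; displacement at a single test-compound concentration, run in duplicate.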

[16] = Selectivity ratio of IC50 for mouse NR1/NR2B receptor D101A mutant to IC50 for wild type rat NR1/NR2B receptor

Glutamate receptor 1 (Rattus norvegicus), sequence (P19490 whole entry): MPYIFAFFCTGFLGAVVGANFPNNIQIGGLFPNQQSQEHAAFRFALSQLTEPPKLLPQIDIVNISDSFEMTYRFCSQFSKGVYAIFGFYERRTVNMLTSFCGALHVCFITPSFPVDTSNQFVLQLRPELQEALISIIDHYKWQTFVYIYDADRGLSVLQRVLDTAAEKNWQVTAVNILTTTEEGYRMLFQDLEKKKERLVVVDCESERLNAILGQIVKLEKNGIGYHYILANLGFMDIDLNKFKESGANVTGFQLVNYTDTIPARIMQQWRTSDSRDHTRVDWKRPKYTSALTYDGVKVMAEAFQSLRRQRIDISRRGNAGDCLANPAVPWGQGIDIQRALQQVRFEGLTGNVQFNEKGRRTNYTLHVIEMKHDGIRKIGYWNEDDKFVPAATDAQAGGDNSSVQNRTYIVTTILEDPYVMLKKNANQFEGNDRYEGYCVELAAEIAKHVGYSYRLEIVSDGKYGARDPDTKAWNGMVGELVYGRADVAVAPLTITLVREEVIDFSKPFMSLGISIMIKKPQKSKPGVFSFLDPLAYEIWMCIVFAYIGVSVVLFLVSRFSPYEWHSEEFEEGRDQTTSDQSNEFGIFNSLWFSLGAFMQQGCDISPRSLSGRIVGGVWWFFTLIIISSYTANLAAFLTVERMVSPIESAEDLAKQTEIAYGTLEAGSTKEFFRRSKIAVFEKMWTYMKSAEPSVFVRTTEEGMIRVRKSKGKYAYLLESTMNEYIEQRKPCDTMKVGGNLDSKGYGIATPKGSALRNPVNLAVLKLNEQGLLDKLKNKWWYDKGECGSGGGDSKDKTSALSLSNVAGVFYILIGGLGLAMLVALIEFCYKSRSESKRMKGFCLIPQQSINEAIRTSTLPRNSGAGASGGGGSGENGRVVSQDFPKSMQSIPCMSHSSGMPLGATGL
Glutamate receptor ionotropic, kainate 2 (Rattus norvegicus), sequence (P42260 whole entry): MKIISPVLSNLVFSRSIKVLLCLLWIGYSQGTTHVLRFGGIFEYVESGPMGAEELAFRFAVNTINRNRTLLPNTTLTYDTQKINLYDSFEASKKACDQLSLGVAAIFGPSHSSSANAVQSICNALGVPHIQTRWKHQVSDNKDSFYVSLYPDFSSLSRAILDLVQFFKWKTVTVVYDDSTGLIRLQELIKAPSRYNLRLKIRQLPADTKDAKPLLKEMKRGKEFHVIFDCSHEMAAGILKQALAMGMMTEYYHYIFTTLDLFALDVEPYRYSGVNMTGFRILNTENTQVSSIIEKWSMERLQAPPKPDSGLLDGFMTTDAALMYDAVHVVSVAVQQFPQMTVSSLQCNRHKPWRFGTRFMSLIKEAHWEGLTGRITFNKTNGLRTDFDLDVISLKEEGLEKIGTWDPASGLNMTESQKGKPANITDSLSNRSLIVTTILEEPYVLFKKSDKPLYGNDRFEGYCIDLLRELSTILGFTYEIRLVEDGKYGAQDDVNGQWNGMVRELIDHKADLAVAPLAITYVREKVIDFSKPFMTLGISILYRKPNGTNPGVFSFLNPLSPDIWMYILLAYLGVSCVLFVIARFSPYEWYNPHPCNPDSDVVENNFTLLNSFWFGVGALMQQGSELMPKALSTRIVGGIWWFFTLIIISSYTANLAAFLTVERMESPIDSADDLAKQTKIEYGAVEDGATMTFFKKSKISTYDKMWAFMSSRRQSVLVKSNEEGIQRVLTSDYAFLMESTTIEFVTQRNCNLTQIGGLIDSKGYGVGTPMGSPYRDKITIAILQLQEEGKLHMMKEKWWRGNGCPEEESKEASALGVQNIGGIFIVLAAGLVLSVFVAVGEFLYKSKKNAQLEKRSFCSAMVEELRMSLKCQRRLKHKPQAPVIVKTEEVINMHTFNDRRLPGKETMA
Glutamate NMDA receptor; GRIN1/GRIN2B, sequence (Q13224 whole entry, other chains not shown): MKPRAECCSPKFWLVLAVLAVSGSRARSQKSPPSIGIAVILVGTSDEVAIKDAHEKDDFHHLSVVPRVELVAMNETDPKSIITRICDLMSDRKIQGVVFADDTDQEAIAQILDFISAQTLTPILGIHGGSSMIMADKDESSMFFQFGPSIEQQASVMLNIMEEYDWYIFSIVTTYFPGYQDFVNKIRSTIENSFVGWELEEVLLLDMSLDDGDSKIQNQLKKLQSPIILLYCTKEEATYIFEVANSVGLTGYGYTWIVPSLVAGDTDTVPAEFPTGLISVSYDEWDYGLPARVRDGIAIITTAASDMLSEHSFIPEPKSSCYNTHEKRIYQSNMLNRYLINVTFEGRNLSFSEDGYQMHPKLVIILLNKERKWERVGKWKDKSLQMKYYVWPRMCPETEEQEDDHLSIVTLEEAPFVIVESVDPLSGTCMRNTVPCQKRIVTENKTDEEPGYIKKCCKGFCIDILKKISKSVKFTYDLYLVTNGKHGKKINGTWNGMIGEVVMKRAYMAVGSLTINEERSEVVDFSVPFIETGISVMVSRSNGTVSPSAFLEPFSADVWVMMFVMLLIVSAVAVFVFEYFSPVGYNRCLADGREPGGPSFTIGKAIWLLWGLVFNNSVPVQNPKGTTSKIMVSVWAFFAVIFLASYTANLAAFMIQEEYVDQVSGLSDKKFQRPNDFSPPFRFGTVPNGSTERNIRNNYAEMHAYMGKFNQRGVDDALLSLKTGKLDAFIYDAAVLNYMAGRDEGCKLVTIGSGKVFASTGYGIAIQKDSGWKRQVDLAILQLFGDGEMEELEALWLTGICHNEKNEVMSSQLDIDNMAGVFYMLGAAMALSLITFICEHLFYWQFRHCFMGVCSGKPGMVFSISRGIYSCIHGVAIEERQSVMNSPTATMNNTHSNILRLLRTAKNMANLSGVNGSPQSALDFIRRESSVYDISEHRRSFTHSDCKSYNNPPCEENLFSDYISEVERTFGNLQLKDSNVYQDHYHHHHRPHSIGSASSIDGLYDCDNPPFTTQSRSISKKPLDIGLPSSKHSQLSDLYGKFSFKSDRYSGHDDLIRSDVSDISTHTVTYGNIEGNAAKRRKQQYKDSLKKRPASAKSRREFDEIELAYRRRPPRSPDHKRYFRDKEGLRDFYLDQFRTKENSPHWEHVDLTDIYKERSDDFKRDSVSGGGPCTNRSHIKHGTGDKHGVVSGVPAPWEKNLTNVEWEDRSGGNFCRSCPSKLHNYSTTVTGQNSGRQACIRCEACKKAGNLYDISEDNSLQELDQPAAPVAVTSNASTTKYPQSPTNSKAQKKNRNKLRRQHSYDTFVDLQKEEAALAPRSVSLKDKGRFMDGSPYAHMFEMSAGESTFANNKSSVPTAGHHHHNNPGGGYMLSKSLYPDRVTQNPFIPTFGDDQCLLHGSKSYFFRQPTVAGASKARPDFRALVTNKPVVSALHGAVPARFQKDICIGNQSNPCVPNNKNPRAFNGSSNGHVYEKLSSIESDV
T1 sequence (Q12809 whole entry): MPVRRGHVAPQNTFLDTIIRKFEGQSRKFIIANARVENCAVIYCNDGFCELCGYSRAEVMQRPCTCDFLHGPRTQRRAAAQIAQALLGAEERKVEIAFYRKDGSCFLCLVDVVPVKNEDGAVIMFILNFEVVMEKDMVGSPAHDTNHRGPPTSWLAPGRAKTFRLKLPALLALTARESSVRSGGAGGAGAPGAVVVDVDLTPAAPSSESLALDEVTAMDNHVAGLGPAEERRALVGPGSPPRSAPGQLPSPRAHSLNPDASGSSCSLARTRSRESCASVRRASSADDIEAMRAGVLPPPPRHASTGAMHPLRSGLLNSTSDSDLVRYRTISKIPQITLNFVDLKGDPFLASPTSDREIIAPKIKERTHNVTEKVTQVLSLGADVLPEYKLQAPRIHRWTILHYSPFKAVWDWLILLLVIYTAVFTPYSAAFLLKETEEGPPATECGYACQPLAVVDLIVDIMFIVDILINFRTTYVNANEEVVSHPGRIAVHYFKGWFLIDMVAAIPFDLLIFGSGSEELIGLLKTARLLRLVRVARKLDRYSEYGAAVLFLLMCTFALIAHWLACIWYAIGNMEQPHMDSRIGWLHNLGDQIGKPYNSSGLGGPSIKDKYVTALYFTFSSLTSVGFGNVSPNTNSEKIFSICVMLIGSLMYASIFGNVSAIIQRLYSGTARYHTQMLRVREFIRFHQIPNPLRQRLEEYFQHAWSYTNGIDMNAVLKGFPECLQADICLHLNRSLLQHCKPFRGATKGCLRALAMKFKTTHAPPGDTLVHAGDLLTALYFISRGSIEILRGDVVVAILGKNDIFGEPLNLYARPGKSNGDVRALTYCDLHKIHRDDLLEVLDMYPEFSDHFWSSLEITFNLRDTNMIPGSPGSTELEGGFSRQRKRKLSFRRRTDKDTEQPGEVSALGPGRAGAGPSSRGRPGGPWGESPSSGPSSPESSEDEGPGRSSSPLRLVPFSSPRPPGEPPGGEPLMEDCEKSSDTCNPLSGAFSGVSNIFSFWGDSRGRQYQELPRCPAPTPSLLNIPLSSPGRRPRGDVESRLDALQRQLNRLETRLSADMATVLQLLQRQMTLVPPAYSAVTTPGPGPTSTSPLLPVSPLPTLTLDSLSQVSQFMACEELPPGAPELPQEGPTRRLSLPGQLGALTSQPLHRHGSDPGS

Structure (SMILES)	IC50 [1] [nM]	% response [2] [%]	% response [3] [%]	% response [4] [%]	% response [5] [%]	% response [6] [%]	% response [7] [%]	Activity [8] [%]	Ratio [11]	Ki [12] [nM]	Papp [13] [×10⁻⁶ cm/s]	Papp [14] [×10⁻⁶ cm/s]	Ratio IC50 [16]	inhibition at 10 µM [9] [%]	Ki [10] [nM]	inhibition at 3 µM [15] [%]
CS(=O)(=O)Nc1ccc(CCCC(=O)NCCc2ccc(Cl)c(Cl)c2)cc1	1860	99	100	102	89	62	102	–	–	–	–	–	–	–	–	–
CS(=O)(=O)Nc1ccc(OCCNCC(=O)Nc2ccc(Cl)c(Cl)c2)cc1	1110	108	98	94	95	21	97	21	–	–	–	–	–	67	–	–
CS(=O)(=O)Nc1ccc(OCCNCCNc2ccc(Cl)c(Cl)c2)cc1	39	91	98	100	100	17	101	49	–	–	–	–	–	97	300	–
CS(=O)(=O)Nc1ccc(OCCN2CCN(c3ccc(Cl)c(Cl)c3)C2=O)cc1	730	105	103	98	98	20	98	23	3.1	300	12.9	40.2	–	71	–	–
CS(=O)(=O)Nc1ccc(CCC(=O)NNC(=O)c2ccc(Cl)c(Cl)c2)cc1	521	102	97	97	96	21	100	–	–	–	–	–	–	–	–	–
CS(=O)(=O)Nc1ccc(CCC(=O)NC/C=C/c2ccc(Cl)c(Cl)c2)cc1	50	99	100	95	88	18	104	16	–	–	–	–	–	–	3000	47
CS(=O)(=O)Nc1ccc(CCCNCCNc2ccc(Cl)c(Cl)c2)cc1	19	89	99	104	91	21	102	52	–	–	–	–	–	> 98	14	–
CS(=O)(=O)Nc1ccc(CCC(=O)NCCCNc2ccc(Cl)c(Cl)c2)cc1	750	96	98	90	96	12	100	19	–	–	–	–	–	83	–	–
CS(=O)(=O)Nc1ccc(OCC(=O)NCCOc2ccc(Cl)c(Cl)c2)cc1	380	97	100	96	92	21	100	11	–	–	–	–	–	42	–	–
CS(=O)(=O)Nc1ccc(CCCN2CCN(c3ccc(Cl)c(Cl)c3)C2=O)cc1	637	96	99	97	91	17	100	–	–	–	–	–	–	81	–	–
CS(=O)(=O)Nc1ccc(CCC(=O)N2CCN(c3ccc(Cl)c(Cl)c3)CC2)cc1	3600	103	101	100	97	48	104	–	–	–	–	–	–	–	–	–
CS(=O)(=O)Nc1ccc(CCC(=O)NN2C(=O)c3cc(Cl)c(Cl)cc3C2=O)cc1	41800	101	100	102	93	90	98	–	–	–	–	–	–	–	–	–
CS(=O)(=O)Nc1ccc(CCC(=O)NNCCc2ccc(Cl)c(Cl)c2)cc1	4810	106	98	97	95	44	100	–	–	–	–	–	–	–	–	–

More lines, main results first:

IC50 [1] [nM]	% response [2] [%]	% response [3] [%]	% response [4] [%]	% response [5] [%]	% response [6] [%]	% response [7] [%]	Activity [8] [%]	Ratio [11]	Ki [12] [nM]	Papp [13] [×10⁻⁶ cm/s]	Papp [14] [×10⁻⁶ cm/s]	Ratio IC50 [16]	Structure (SMILES)	inhibition at 10 µM [9] [%]	Ki [10] [nM]	inhibition at 3 µM [15] [%]
64	99	102	96	79	15	100	–	–	–	–	–	–	CS(=O)(=O)Nc1ccc(OCC(=O)NCCCc2ccc(Cl)c(Cl)c2)cc1	< 1	–	–
362	96	94	95	96	21	101	5	–	–	–	–	–	CS(=O)(=O)Nc1ccc(OCC(=O)NCCSc2ccc(Cl)c(Cl)c2)cc1	75	–	–
28	101	99	96	91	6	100	5	–	–	–	–	51	CS(=O)(=O)Nc1ccc(CCC(=O)NNC(=O)Nc2ccc(Cl)c(Cl)c2)cc1	3	–	–
166	89	101	94	106	18	101	90	–	817	4.76	42.4	–	CS(=O)(=O)Nc1ccc(OCC(=O)N2CCN(c3ccc(Cl)c(Cl)c3)CC2)cc1	93	–	–
72	100	94	95	97	14	101	22	–	–	–	–	–	CS(=O)(=O)Nc1ccc(OCC(=O)NC/C=C/c2ccc(Cl)c(Cl)c2)cc1	74	–	–
270	104	96	94	92	12	100	–	–	–	–	–	–	CS(=O)(=O)Nc1ccc(CCC(=O)NNC(=S)Nc2ccc(Cl)c(Cl)c2)cc1	13	–	–
193	106	90	97	100	12	103	–	–	–	–	–	–	CS(=O)(=O)Nc1ccc(OCC(=O)NCCCNc2ccc(Cl)c(Cl)c2)cc1	–	–	–
65	99	98	–	84	14	–	1	–	–	–	–	–	CS(=O)(=O)Nc1ccc(CCC(=O)NCCNc2ccc(Cl)c(Cl)c2)cc1	–	–	–
